This passage reports Activity results from ChEMBL document CHEMBL4138217, “Discovery of a novel series of α-terpineol derivatives as promising anti-asthmatic agents: Their design, synthesis, and biological evaluation” (2018).

Experiment [1] deals with Smooth muscle of trachea. Put plainly: Anti-asthmatic activity in guinea pig tracheal smooth muscle ring assessed as reduction in acetylcholine-induced muscle contractions by measuring muscle relaxation at 0.75 mmol/l after 60 mins (reference value: 7.73 +/- 4.81%). It is filed as functional, Cavia porcellus. Also on record: scale not given: the % may be the effect or the level left. The procedure, abridged: (§1)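 Guinea pig tracheal rings were held in Krebs-Henseleit at 36.5±0.5°C under 95% O2/5% CO2, at 1.0 g resting tension with 60-min equilibration. Isometric tension was recorded after acetylcholine-induced contraction. The read-out was percentage change in smooth muscle tension with compound, as means±S.D (n=10).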

For experiment [2], the system named is Smooth muscle of trachea. Put plainly: Anti-asthmatic activity in guinea pig tracheal smooth muscle ring assessed as reduction in acetylcholine-induced muscle contractions after 60 mins. The settings on record: Cavia porcellus. The experiment is classed as functional, tissue-based. Summed up: as §1
Experiment [3] deals with Smooth muscle of trachea. Put plainly: Anti-asthmatic activity in guinea pig tracheal smooth muscle ring assessed as reduction in acetylcholine-induced muscle contractions by measuring muscle relaxation at 1.25 mmol/l after 60 mins (reference value: 13.59 +/- 9.14%). The experiment is classed as functional, Cavia porcellus. Also on record: scale not given: the % may be the effect or the level left. The procedure, abridged:
as §1

For experiment [4], the system named is Rattus norvegicus. Put plainly: Anti-asthmatic activity in ovalbumin-induced asthmatic Sprague-Dawley rat model assessed as IL-17 levels in serum at 1.6 g/kg, po co-administered with OVA from day 15 to 21 of experiment period (reference value: 16.85 +/- 1.13 pg/ml). It is filed as functional.
Experiment [5] has as its system Rattus norvegicus. Put plainly: Anti-asthmatic activity in ovalbumin-induced asthmatic Sprague-Dawley rat model assessed as improvement in lung function by measuring dynamic compliance of the airway at 1.6 g/kg, po co-administered with OVA from day 15 to 21 of experiment period (reference value: 0.46 +/- 0.17). It is filed as functional.
In experiment [6] the target is Adrenergic receptor beta (Rattus norvegicus) (UniProt P18090+P10608+P26255). Put plainly: Agonist activity at beta-adrenergic receptor in rat airway smooth muscle cells assessed as reduction in acetylcholine-induced muscle contractions by measuring cAMP levels after 18 hrs post acetylcholine stimulation by ELISA (reference value: 8.402 +/- 0.041 nmol/l). The experiment is classed as functional. Summed up: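 Rat airway smooth muscle cells (passages 4–6) were seeded at 5×10^4/mL and grown for 48 h. They were stimulated with acetylcholine 0.33 mmol/L for 4 h, then exposed to compound for 18 h. Cells were trypsinized (0.25%, 2 min) and sonicated, and cAMP in the supernatant was measured by ELISA.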

The subject of experiment [7] is Rattus norvegicus. The experiment in a line: Anti-asthmatic activity in ovalbumin-induced asthmatic Sprague-Dawley rat model assessed as IL-14 levels in serum at 1.6 g/kg, po co-administered with OVA from day 15 to 21 of experiment period (reference value: 16.04 +/- 1.41 pg/ml). The experiment is classed as functional.
Experiment [8] concerns Rattus norvegicus. Put plainly: Anti-asthmatic activity in ovalbumin-induced asthmatic Sprague-Dawley rat model assessed as improvement in lung function by measuring airway resistance at 1.6 g/kg, po co-administered with OVA from day 15 to 21 of experiment period (reference value: 67.33 +/- 10.54). It is filed as functional.
Experiment [9] relates to Rattus norvegicus. Put plainly: Anti-asthmatic activity in ovalbumin-induced asthmatic Sprague-Dawley rat model assessed as IL-17 levels in serum at 1 g/kg, po co-administered with OVA from day 15 to 21 of experiment period (reference value: 16.85 +/- 1.13 pg/ml). It is filed as functional.
Experiment [10] concerns Rattus norvegicus. The experiment in a line: Anti-asthmatic activity in ovalbumin-induced asthmatic Sprague-Dawley rat model assessed as IL-14 levels in serum at 1 g/kg, po co-administered with OVA from day 15 to 21 of experiment period (reference value: 16.04 +/- 1.41 pg/ml). The experiment is classed as functional.
The test system of experiment [11] is Rattus norvegicus. Put plainly: Anti-asthmatic activity in ovalbumin-induced asthmatic Sprague-Dawley rat model assessed as improvement in lung function by measuring dynamic compliance of the airway at 1 g/kg, po co-administered with OVA from day 15 to 21 of experiment period (reference value: 0.46 +/- 0.17). The experiment is classed as functional.
The subject of experiment [12] is Rattus norvegicus. Put plainly: Anti-asthmatic activity in ovalbumin-induced asthmatic Sprague-Dawley rat model assessed as improvement in lung function by measuring airway resistance at 1 g/kg, po co-administered with OVA from day 15 to 21 of experiment period (reference value: 67.33 +/- 10.54). The experiment is classed as functional.
Experiment [13] concerns Rattus norvegicus. Put plainly: Anti-asthmatic activity in ovalbumin-induced asthmatic Sprague-Dawley rat model assessed as improvement in lung function by measuring airway resistance at 0.5 mg/kg, po co-administered with OVA from day 15 to 21 of experiment period (reference value: 67.33 +/- 10.54).
The subject of experiment [14] is Rattus norvegicus. Put plainly: Anti-asthmatic activity in ovalbumin-induced asthmatic Sprague-Dawley rat model assessed as IL-14 levels in serum at 0.5 mg/kg, po co-administered with OVA from day 15 to 21 of experiment period (reference value: 16.04 +/- 1.41 pg/ml).
The subject of experiment [15] is Rattus norvegicus. The experiment in a line: Anti-asthmatic activity in ovalbumin-induced asthmatic Sprague-Dawley rat model assessed as IL-17 levels in serum at 0.5 mg/kg, po co-administered with OVA from day 15 to 21 of experiment period (reference value: 16.85 +/- 1.13 pg/ml).
Experiment [16] relates to Rattus norvegicus. The experiment in a line: Anti-asthmatic activity in ovalbumin-induced asthmatic Sprague-Dawley rat model assessed as improvement in lung function by measuring dynamic compliance of the airway at 0.5 mg/kg, po co-administered with OVA from day 15 to 21 of experiment period (reference value: 0.46 +/- 0.17).

As for `CC1=CCC(C(C)(C)OC=O)CC1` (stereo not given), the Activity was 14.62% with Smooth muscle of trachea [1], “Dose-dependent effect” in the experiment with Smooth muscle of trachea [2] and 21.57% with Smooth muscle of trachea [3].
Regarding `CC1=CCC(C(C)(C)OC(=O)CN(C)CCO)CC1` (stereo not given), the Activity with Rattus norvegicus [4] was 16.35 pg/mL; in the experiment with Rattus norvegicus [5] it was 0.84; in experiment [6], 9.01 nmol/L; in the experiment with Smooth muscle of trachea [2], “Dose-dependent effect”; in the experiment on Rattus norvegicus [7], 15.66 pg/mL; with Rattus norvegicus [8], 51.69.
As for `CC1=CCC(C(C)(C)O)CC1` (stereo not given), the Activity is 16.19 pg/mL with Rattus norvegicus [9]; 8.51 nmol/L in experiment [6]; “Dose-dependent effect” with Smooth muscle of trachea [2]; 15.5 pg/mL in the experiment on Rattus norvegicus [10]; 0.53 with Rattus norvegicus [11]; 60.57 in the experiment with Rattus norvegicus [12].
For `CCC(=O)OC(C)(C)C1CC=C(C)CC1` (stereo not given), the values for the Activity in the experiment on Smooth muscle of trachea [1], in the experiment with Smooth muscle of trachea [2] and in the experiment on Smooth muscle of trachea [3] were 18.18%, “Dose-dependent effect” and 23.22%, respectively.
In the case of `CCCCCCCCCCCCCC(=O)OC(C)(C)C1CC=C(C)CC1` (stereo not given), the Activity result with Smooth muscle of trachea [2] is “Dose-dependent effect”.
The same measure, in the same setting: for `CC1=CCC(C(C)(C)OC(=O)CO[N+](=O)[O-])CC1` (stereo not given) the value was “Dose-dependent effect”.
As to `CC1=CCC(C(C)(C)OC(=O)C(C)C)CC1` (stereo not given), the Activity was 19.88% with Smooth muscle of trachea [1], “Dose-dependent effect” with Smooth muscle of trachea [2] and 22.79% with Smooth muscle of trachea [3].
With `CC1=CCC(C(C)(C)OC(=O)CN2CCOCC2)CC1` (stereo not given), the Activity in experiment [6] was 8.81 nmol/L; in the experiment on Smooth muscle of trachea [2], “Dose-dependent effect”.
With `CCCC(=O)OC(C)(C)C1CC=C(C)CC1` (stereo not given), the Activity with Smooth muscle of trachea [1] was 21.2%; in the experiment with Smooth muscle of trachea [2], “Dose-dependent effect”; in the experiment on Smooth muscle of trachea [3] it was 25.47%.
Turning to `CCCCCCCCCCCCCCCCCC(=O)OC(C)(C)C1CC=C(C)CC1` (stereo not given), the Activity result in the experiment with Smooth muscle of trachea [2] was “Dose-dependent effect”.
For `CCN(CC)CC(=O)OC(C)(C)C1CC=C(C)CC1` (stereo not given), the Activity was 9.53 nmol/L in [6] and “Dose-dependent effect” with Smooth muscle of trachea [2].
Take `CC(=O)OCC(=O)[C@@]1(O)[C@H](C)C[C@H]2[C@@H]3CCC4=CC(=O)C=C[C@]4(C)[C@@]3(F)[C@@H](O)C[C@@]21C` [DEXAMETHASONE ACETATE]: the Activity in the experiment with Rattus norvegicus [13] was determined as 41.51; in the experiment on Rattus norvegicus [14] it was 14.31 pg/mL; with Rattus norvegicus [15], 16.06 pg/mL; with Rattus norvegicus [16], 0.66.
`CC1=CCC(C(C)(C)OC(=O)C(C)(C)C)CC1` (stereo not given): the results for the Activity in the experiment on Smooth muscle of trachea [1], in the experiment with Smooth muscle of trachea [2] and in the experiment on Smooth muscle of trachea [3] were 25.49%, “Dose-dependent effect” and 28.02%, respectively.
Regarding `CC1CCC(C(C)(C)O)CC1` (stereo not given), the Activity entry in the experiment with Smooth muscle of trachea [2] was “Dose-dependent effect”.
Regarding `Cn1c(=O)c2[nH]cnc2n(C)c1=O`, the Activity in [6] was 8.6 nmol/L; with Smooth muscle of trachea [2], “Dose-dependent effect”.
The like results for `CC1=CCC(C(C)(C)OC(=O)CN2CCC(O)CC2)CC1` (stereo not given) were, in that order, 8.98 nmol/L and “Dose-dependent effect”.
As to `CC1=CCC(C(C)(C)OC(=O)CN2CCCCC2)CC1` (stereo not given), in the experiment with Smooth muscle of trachea [2], the Activity result was “Dose-dependent effect”.
For `CC(=O)OC(C)(C)C1CC=C(C)CC1` (stereo not given), the values for the Activity with Smooth muscle of trachea [1], with Smooth muscle of trachea [2] and in the experiment with Smooth muscle of trachea [3] were 34.35%, “Dose-dependent effect” and 47.72%, respectively.
For the molecule `CC1=CCC(C(C)(C)OC(=O)CN(CCO)CCO)CC1` (stereo not given), the Activity was 8.94 nmol/L in experiment [6] and “Dose-dependent effect” in the experiment with Smooth muscle of trachea [2].
Consider `CC1=CCC(C(C)(C)OC(=O)CSCCO)CC1` (stereo not given), for which the Activity in the experiment with Rattus norvegicus [4] is 15.09 pg/mL; in the experiment with Rattus norvegicus [5], 0.88; in [6], 8.82 nmol/L; in the experiment on Smooth muscle of trachea [2], “Dose-dependent effect”; in the experiment on Rattus norvegicus [7], 14 pg/mL; in the experiment on Rattus norvegicus [8] it was 41.69.
As for `CC1=CCC(C(C)(C)OC(=O)CSCC(O)CO)CC1` (stereo not given), the Activity in experiment [6] was 8.76 nmol/L; in the experiment with Smooth muscle of trachea [1] it was 34.84%; in the experiment with Smooth muscle of trachea [2], “Dose-dependent effect”; with Smooth muscle of trachea [3] it was 65.29%.
For the molecule `CC1=CCC(C(C)(C)OC(=O)CN2CCC(=O)CC2)CC1` (stereo not given), the Activity result with Smooth muscle of trachea [2] was “Dose-dependent effect”.
